Most compounds without a hit are left out; they make up all but 2.6% or so of the library.
UCH37 DUB inh: inhibitors of human deubiquitinating enzyme UCH37 | Q9Y5K5 | purified proteasome/UCH37, Ub-AMC cleavage fluorescence | inhibition, % (concentration not given with the values) | 0.33% of 330,000 active | AID 588478;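 active means mean inhibition over replicate wells above about 20%, limit read from the data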;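 further: 0% = compound-free wells with enzyme and 100% = wells lacking proteasome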
Target sequence (Q9Y5K5 whole entry, looked up): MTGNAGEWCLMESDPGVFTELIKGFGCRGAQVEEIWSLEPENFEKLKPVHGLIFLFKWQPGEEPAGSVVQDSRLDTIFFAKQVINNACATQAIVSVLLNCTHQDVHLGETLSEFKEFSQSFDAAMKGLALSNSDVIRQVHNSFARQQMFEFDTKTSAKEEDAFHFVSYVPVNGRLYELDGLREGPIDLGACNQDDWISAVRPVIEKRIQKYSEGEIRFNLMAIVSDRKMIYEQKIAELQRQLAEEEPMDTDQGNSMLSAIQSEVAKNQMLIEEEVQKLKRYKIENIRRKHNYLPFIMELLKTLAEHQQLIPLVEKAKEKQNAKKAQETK
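assay system = human UCH37 enzyme supplied as purified proteasome complex | amount = proteasome at 0.15 nM in the dispensed enzyme solution | schedule = 30 min compound-proteasome preincubation then 25 min substrate reaction, room temperature | measured by = fluorescence, ex 355 nm, em 460 nm | benchmarks = no-proteasome wells (full inhibition) and compound-free wells (no inhibition)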
SIRT5 block: blocks human SIRT5 desuccinylation of peptide; inhibition, % at 15 µM; 1.1% of 330,000 active; AID 652115; Purified SirT5, succinyl-peptide AMC, trypsin-coupled fluorescence; in the data active means inhibition above about 15%
FGF22 binding: FGF22 (human) thermal shift binding; 1.5% of 340,000 active; Q9HCT0; recombinant FGF22 thermal shift, SYPRO orange fluorescence; percent of sucrose octasulfate shift, DMSO zero; activity (Tm shift, normalised), % at 9.99 µM;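 active means mean Tm shift, scaled 0 neutral to 100 positive control, at about 1.3% or above, every replicate too, limit read from the data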
NSD2 inh: blocks human histone methyltransferase NSD2; O96028; NSD2 peptide methylation, AlphaScreen, 120 min; 0.54% of 310,000 active; inhibition, % at 12.5 µM; in the data active means inhibition above about 50%
CASP6 VEID inh: blocks human caspase-6 cleavage activity; inhibition, % at 12.5 µM; 0.53% of 350,000 active; P55212; purified caspase-6, Z-VEID-R110 cleavage fluorescence;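 active means mean inhibition across replicates at least about 35%, with every replicate also reaching that limit, limit read from the data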;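 further: 0% = median of neutral control wells and 100% = no fluorescence left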
Target sequence (P55212 24-179 limits assumed): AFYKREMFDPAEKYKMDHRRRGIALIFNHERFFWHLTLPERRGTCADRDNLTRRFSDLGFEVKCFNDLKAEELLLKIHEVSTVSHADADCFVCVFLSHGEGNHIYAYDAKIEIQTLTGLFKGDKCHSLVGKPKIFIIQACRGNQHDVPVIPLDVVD
Target sequence (P55212 194-293 limits assumed): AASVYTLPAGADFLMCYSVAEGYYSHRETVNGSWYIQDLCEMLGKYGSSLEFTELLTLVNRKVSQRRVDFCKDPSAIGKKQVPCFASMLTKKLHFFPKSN
* hit, by the source's call; x = no result given.

SMILES	UCH37 DUB inh	SIRT5 block	FGF22 binding	NSD2 inh	CASP6 VEID inh
Cc1ccccc1NC(=O)C1=CC=CN2CCS(=O)(=O)N=C12	5	-5	0	-1	1
Cc1ccccc1-c1ccc([C@@H]2[C@@H](CO)N3C(=O)CN(C(=O)Cc4ccccn4)C[C@@H]23)cc1	x	0	0	x	1
C[C@H]1CN([C@@H](C)CO)S(=O)(=O)c2ccc(/C=C/c3ccccc3)cc2O[C@H]1CN(C)Cc1ccccc1	x	22*	0	x	0
O=C(c1cnccn1)N1CC(=O)N2[C@@H](CO)[C@@H](c3ccc(C#CC4CC4)cc3)[C@@H]2C1	x	-6	x	x	2
O=C(C[C@@H]1C=C[C@H](NC(=O)Nc2cc(F)ccc2F)[C@@H](CO)O1)Nc1ccccc1	x	-4	0	x	0
O=C(C[C@H]1C[C@@H]2c3cc(NC(=O)Nc4ccccc4)ccc3O[C@@H]2[C@H](CO)O1)NC1CCCC1	x	0.5*	1	x	6
O=C(C[C@H]1C=C[C@H](NC(=O)c2ccccc2)[C@H](CO)O1)NCCc1ccncc1	x	2	0	x	41*
Cc1cc(N/N=C/c2ccc(O)cc2O)nc(N2CCOCC2)n1	x	6	0	1	7
Cc1cc(N2CCOCC2)nc(N2CCOCC2)n1	1	-1	43*	-4	-1
C[C@@H]1CN([C@H](C)CO)C(=O)c2cc(NC(=O)Nc3ccc4c(c3)OCO4)ccc2O[C@@H]1CN(C)S(=O)(=O)c1ccc(Cl)cc1	x	1	0	x	-5
C[C@H]1CN([C@@H](C)CO)C(=O)c2cc(NC(=O)C3CC3)ccc2O[C@@H]1CN(C)C(=O)Nc1ccccc1	x	-2	0	x	-1
O=C(O)c1cc(N/N=C/c2ccc3c(c2)OCCO3)ccc1Cl	x	-1	0	2	-3
CCN(CC)Cc1c(C(=O)NN=Cc2ccco2)nnn1-c1nonc1N	7	x	x	x	x
Cc1ccc(S(=O)(=O)/N=C2\C(=O)c3ccccc3C([O-])=C2n2cc[n+](CCC(C)C)c2)cc1	31*	x	x	x	x
COC1=C(Nc2ccccc2OC)C(=O)c2ccccc2C1=O	8	-1	0	74*	1
CCN(CC)C(=O)C1=C(C)N(Cc2ccc(F)cc2)C(=O)C(CC(=O)NCc2cccs2)C1 (stereo not drawn)	x	-3	0	x	-2
O=C(NN=Cc1ccc(OC(=O)c2ccccc2)cc1)c1cccnc1	-3	x	x	x	x
CC(CC(=O)Nc1ccccn1)=NNC(=O)c1cnccn1	1	x	x	x	x
COC(=O)[C@@]1(Cc2ccccc2)[C@H]2C(=O)N(C)C(=O)[C@H]2[C@H]2CN=C(SCc3ccc(C)cc3)N21	3	9	x	x	0
C[C@H]1CN([C@@H](C)CO)S(=O)(=O)c2ccc(C#Cc3ccc(F)cc3)cc2O[C@@H]1CN(C)C(=O)NC1CCCCC1	x	18*	0	x	-1
C[C@H](CO)N1C[C@H](C)[C@H](CN(C)Cc2ccc(C(F)(F)F)cc2)OCc2ccccc2-c2c(n(C)c3ccccc23)C1=O	x	6	0	x	1
CN=c1sc2c(n1C)C(=O)c1ccccc1C2=O	x	-3	0	x	63*
O=C(NCCc1ccccc1)c1cc(=O)[nH]c2ccccc12	x	-5	43*	7	-4
N#Cc1ccsc1NC(=O)CN1CCN(Cc2ccccc2)CC1	1	-2	43*	-2	1
Cc1ccc(NCc2nnc(SC(C)C(=O)NN=Cc3ccc(C)o3)n2-c2ccccc2)cc1 (stereo not drawn)	2	x	x	x	x
SMILES	UCH37 DUB inh	SIRT5 block	FGF22 binding	NSD2 inh	CASP6 VEID inh
COc1ccccc1NC(=S)NCCc1ccc(S(N)(=O)=O)cc1	2	0	46*	-2	-2
Cn1c(-c2cc3c(C(F)(F)F)nn(C)c3s2)n[nH]c1=S	-7	x	x	1	x
CC(C)OC(=O)C1CC(C)(O)C(=O)C(C(=O)OC(C)C)C1c1ccc([N+](=O)[O-])cc1 (stereo not drawn)	3	-6	43*	-3	0
CC(=O)NS(=O)(=O)c1ccc(NC(=O)c2ccc(-n3nc(C)cc3C)cc2)cc1	0	-1	43*	0	0
NC(=O)NC(CC(=O)NCCc1ccccn1)c1ccccc1Cl (stereo not drawn)	2	7	0	-1	5
C[C@@H]1CN([C@@H](C)CO)C(=O)Cc2cc(NC(=O)CCC(F)(F)F)ccc2O[C@@H]1CN(C)CC1CC1	x	0	-1	x	-5
COc1ccccc1N1CCN(C(=O)C(=O)c2c(C)[nH]c3ccccc23)CC1	4	-1	0	20	0
CCS(=O)(=O)Nc1ccc2c(c1)C(=O)N(C)C[C@@H](OC)[C@H](C)CN(C(=O)C1CCC1)[C@H](C)CO2	x	3	x	x	2
CS(=O)(=O)N1CCN(c2ccc([N+](=O)[O-])c(N3CCOCC3)c2)CC1	-5	x	x	5	x
COc1cc(OC)cc(C(=O)N[C@@H](CCSC)c2nc3ccccc3[nH]2)c1	7	1	43*	5	-2
CCCNC(=O)N(C)C[C@H]1Oc2cc(C#CCN(C)C)ccc2S(=O)(=O)N([C@H](C)CO)C[C@@H]1C	x	6	0	x	-10
Cc1ccc(S(N)(=O)=O)cc1NC(=O)/C=C/c1ccc2c(c1)OCO2	-26	1	43*	4	-3
Cc1cc(NC(=S)NC(=O)c2ccco2)c2ccccc2n1	6	-6	43*	-2	1
Cc1cc(C)cc(OCCNC(=O)c2cc(S(=O)(=O)N3CCOCC3)ccc2F)c1	0	17*	0	-1	-1
CCC(C)c1ccc(O)c(C=NO)c1 (stereo not drawn)	-2	x	x	x	x
c1ccc(-c2cc3c(N4CCN(c5ncccn5)CC4)ncnc3s2)cc1	-51	-9	44*	6	0
Cc1cccc(C(=O)Nc2cccc(NC(=O)c3ccccc3)c2)c1	1	-2	0	0	54*
COc1ccc(C=NNC(=O)CCn2nc(C)cc2C)cc1	2	x	x	x	x
Cc1ccnc(NC2CCCCC2)c1	-8	-5	44*	10	-1
CCC(=O)N(C)C[C@@H]1Oc2cc(C#Cc3ccccn3)ccc2S(=O)(=O)N([C@@H](C)CO)C[C@@H]1C	x	-2	0	x	2
O=C([C@H]1[C@H](CO)[C@H]2Cn3c(cccc3=O)[C@H]2N1Cc1cc(F)ccc1F)N1CCOCC1	x	1	0	x	37*
Cc1c([N+](=O)[O-])cc(C(=O)Nc2ccc(NC(=O)c3ccco3)cc2)cc1[N+](=O)[O-]	6	19*	0	-3	10
Cc1n[nH]c(C)c1CCCCOc1ccccc1	3	-4	44*	-2	0
C[C@@H]1CN([C@@H](C)CO)C(=O)Cc2cc(NC(=O)Cc3cn(C)c4ccccc34)ccc2O[C@H]1CN(C)C(=O)Nc1ccccc1	x	1	0	x	1
C[C@@H]1CN([C@@H](C)CO)C(=O)c2cc(NC(=O)Nc3ccc4c(c3)OCO4)ccc2O[C@@H]1CN(C)Cc1ccc(C(F)(F)F)cc1	x	17*	0	x	4
